Active and inactive are the calls of the source. The rule behind the calls is not given here.
Columns and labels:
NCI-H2228 [1] = test: Cytotoxicity against human NCI-H2228 cells assessed as cell viability after 72 hrs by MTS assay; type: functional, cell-based; details: NCI-H2228, 72 h
How it was run: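 H2228 cells seeded and grown 24 h, then exposed in triplicate to a range of concentrations for 72 h at 37 °C, 5% CO₂. MTS (5 mg/mL solution) added for 4 h, medium removed, plates shaken, absorbance read at 570 nm. Inhibition computed against controls. IC50 = concentration giving 50% growth inhibition.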

NCI-H2228 [2] = test: Antitumor activity against human NCI-H2228 cells xenografted in Rowett nude rat assessed as tumor growth inhibition at 38.28 mg/kg/day, po administered for 14 days measured on day 15 relative to vehicle-treated control; type: functional; details: read-out: TGI
How it was run: (§1)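 RNU nude rats carrying H2228 tumours, randomized at mean tumour size 150 mm³ (n = 6 per group). Dosed by oral gavage, vehicle 0.5% MC/0.5% Tween 80, 10 μL/g body weight, daily for 14 days starting day 15 post-implant. Tumour volume = ab²/2. Rats killed after 14 days and tumours excised and weighed. Inhibition = (control mean tumour weight − treated mean)/control mean × 100%.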

Rattus norvegicus [3] = test: Toxicity in Rowett nude rat xenografted with human NCI-H2228 cells assessed as body weight reduction at 38.28 mg/kg/day, po administered for 14 days measured during compound treatment; type: organism-based; design: route oral; details: in vivo, 336 h
How it was run: (§2)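 H2228 xenograft-bearing RNU nude rats (n = 6 per group, mean starting tumour 150 mm³) given daily oral gavage in 0.5% MC/0.5% Tween 80, 10 μL/g, for 14 consecutive days. Body weight tracked regularly throughout dosing.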

Rattus norvegicus [4] = test: Prodrug conversion in Sprague-Dawley rat assessed as release of ceritinib in plasma at 38.28 mg/kg, po measured over 24 hrs by HPLC analysis; type: ADME, organism-based; design: dose 38.28 mg/kg, route oral; details: in vivo
How it was run: (§3)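 Male SD rats, 200–220 g, randomized into three groups (n = 4). Single oral gavage dose in 0.5% MC/0.5% Tween 80 at 10 μL/g. Plasma sampled at 0.5, 1, 3, 5, 8 and 24 h, deproteinized with ethyl acetate, vortexed and centrifuged at 4000 rpm for 5 min. Organic phase analysed for ceritinib by HPLC.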

NCI-H2228 [5] = test: Antitumor activity against human NCI-H2228 cells xenografted in Rowett nude rat assessed as tumor growth inhibition at 36.24 mg/kg/day, po administered for 14 days measured on day 15; type: functional, organism-based; how it was run: as §1
Rattus norvegicus [6] = test: Toxicity in Rowett nude rat xenografted with human NCI-H2228 cells assessed as body weight reduction at 36.24 mg/kg/day, po administered for 14 days measured during compound treatment; type: organism-based; design: route oral; details: in vivo, 336 h; how it was run: as §2
Rattus norvegicus [7] = test: Prodrug conversion in Sprague-Dawley rat assessed as release of ceritinib in plasma at 36.24 mg/kg, po measured over 24 hrs by HPLC analysis; type: ADME, organism-based; design: dose 36.24 mg/kg, route oral; details: in vivo; how it was run: as §3
NCI-H2228 [8] = test: Antitumor activity against human NCI-H2228 cells xenografted in Rowett nude rat assessed as tumor growth inhibition at 30 mg/kg/day, po administered for 14 days measured on day 15; type: functional, organism-based; how it was run: as §1
Plasma = test: Drug uptake in Sprague-Dawley rat plasma at 25 mg/kg, po measured over 24 hrs by HPLC analysis; type: ADME, organism-based; design: dose 25 mg/kg, route oral; details: in vivo; how it was run: as §3

Compound	IC50 (NCI-H2228 [1])	also measured
COC(=O)N1CCC(c2cc(OC(C)C)c(Nc3ncc(Cl)c(Nc4ccccc4S(=O)(=O)C(C)C)n3)cc2C)CC1	1110 nM	
CCCCCOC(=O)N1CCC(c2cc(OC(C)C)c(Nc3ncc(Cl)c(Nc4ccccc4S(=O)(=O)C(C)C)n3)cc2C)CC1	67200 nM	
Cc1cc(Nc2ncc(Cl)c(Nc3ccccc3S(=O)(=O)C(C)C)n2)c(OC(C)C)cc1C1CCN(C(=O)OCOP(=O)(O)O)CC1	24 nM	inhibition in vivo at 38.28 mg/kg/day (NCI-H2228 [2]): 80%; Activity (Rattus norvegicus [3]): Non-toxic; Drug metabolism (Rattus norvegicus [4]): metabolite_notdetected
CC(=O)OCOC(=O)N1CCC(c2cc(OC(C)C)c(Nc3ncc(Cl)c(Nc4ccccc4S(=O)(=O)C(C)C)n3)cc2C)CC1	120 nM	TGI (NCI-H2228 [5]): inactive; Activity (Rattus norvegicus [6]): Non-toxic; Drug metabolism (Rattus norvegicus [7]): metabolite_notdetected
CCOP(=O)(OCC)N1CCC(c2cc(OC(C)C)c(Nc3ncc(Cl)c(Nc4ccccc4S(=O)(=O)C(C)C)n3)cc2C)CC1	571 nM	
Cc1cc(Nc2ncc(Cl)c(Nc3ccccc3S(=O)(=O)C(C)C)n2)c(OC(C)C)cc1C1CCNCC1 [CERITINIB]	103 nM	TGI (NCI-H2228 [8]): Active; Drug uptake (Plasma): Active
CCC(C)OC(=O)N1CCC(c2cc(OC(C)C)c(Nc3ncc(Cl)c(Nc4ccccc4S(=O)(=O)C(C)C)n3)cc2C)CC1 (stereo not given)	7400 nM	
CCOC(=O)N1CCC(c2cc(OC(C)C)c(Nc3ncc(Cl)c(Nc4ccccc4S(=O)(=O)C(C)C)n3)cc2C)CC1	1200 nM	
Cc1cc(Nc2ncc(Cl)c(Nc3ccccc3S(=O)(=O)C(C)C)n2)c(OC(C)C)cc1C1CCN(P(=O)(OCc2ccccc2)OCc2ccccc2)CC1	2690 nM	
Cc1cc(Nc2ncc(Cl)c(Nc3ccccc3S(=O)(=O)C(C)C)n2)c(OC(C)C)cc1C1CCN(C(=O)OCOP(=O)(OCc2ccccc2)OCc2ccccc2)CC1	1040 nM	
Cc1cc(Nc2ncc(Cl)c(Nc3ccccc3S(=O)(=O)C(C)C)n2)c(OC(C)C)cc1C1CCN(P(=O)(Oc2ccccc2)Oc2ccccc2)CC1	14400 nM	
Cc1cc(Nc2ncc(Cl)c(Nc3ccccc3S(=O)(=O)C(C)C)n2)c(OC(C)C)cc1C1CCN(P(=O)(O)OCc2ccccc2)CC1	57.4 nM	
